Assay results as given in ChEMBL document CHEMBL1136734, “Discovery of tyrosine-based potent and selective melanocortin-1 receptor small-molecule agonists with anti-inflammatory properties” (J Med Chem, 2003).
Activity calls are given as the source filed them. No cut-off for these calls is given here.

Key:
[1] = biological target: T1, Melanocyte-stimulating hormone receptor (Homo sapiens, UniProt Q01726); test: In vitro inhibitory concentration against human Melanocortin 1 receptor (MC1R)
Target sequence in this assay (Q01726 whole entry): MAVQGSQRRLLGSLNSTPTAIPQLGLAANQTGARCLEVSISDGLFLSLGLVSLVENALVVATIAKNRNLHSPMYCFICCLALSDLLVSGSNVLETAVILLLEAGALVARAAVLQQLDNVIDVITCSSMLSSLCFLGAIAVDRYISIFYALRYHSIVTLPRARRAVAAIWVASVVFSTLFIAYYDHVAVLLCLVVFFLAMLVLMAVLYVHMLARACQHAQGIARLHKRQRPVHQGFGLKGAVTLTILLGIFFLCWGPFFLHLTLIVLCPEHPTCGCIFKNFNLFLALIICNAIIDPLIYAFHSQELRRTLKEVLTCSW

[2] = biological target: T1, Melanocyte-stimulating hormone receptor; test: In vitro effective concentration towards human Melanocortin 1 receptor (MC1R) in SPA-based cAMP assay in melanoma cells; assay type: cell-based
Target sequence in this assay (Q01726 whole entry): as above

Melanocortin receptor 4 [3] = biological target: T2, Melanocortin receptor 4 (Homo sapiens, UniProt P32245); test: In vitro effective concentration towards human Melanocortin 4 receptor (MC4R) was determined by a SPA-based cAMP assay in melanoma cells; assay type: cell-based
Melanocortin receptor 4 [4] = biological target: T2, Melanocortin receptor 4; test: In vitro intrinsic activity against human Melanocortin 4 receptor (MC4R)
[5] = biological target: T1, Melanocyte-stimulating hormone receptor; test: In vitro intrinsic activity against human Melanocortin 1 receptor (MC1R)
Target sequence in this assay (Q01726 whole entry, looked up): as the sequence (Q01726 whole entry) above

Melanocortin receptor 5 [6] = biological target: T3, Melanocortin receptor 5 (Homo sapiens, UniProt P33032); test: In vitro effective concentration towards human Melanocortin 5 receptor (MC5R) was determined by a SPA-based cAMP assay in melanoma cells; assay type: cell-based
Melanocortin receptor 3 [7] = biological target: T4, Melanocortin receptor 3 (Homo sapiens, UniProt P41968); test: In vitro effective concentration towards human Melanocortin-3 receptor (MC3R) was determined by a SPA-based cAMP assay in melanoma cells; assay type: cell-based
Melanocortin receptor 3 [8] = biological target: T4, Melanocortin receptor 3; test: In vitro intrinsic activity against human Melanocortin 3 receptor (MC3R)
Melanocortin receptor 5 [9] = biological target: T3, Melanocortin receptor 5; test: In vitro intrinsic activity against human Melanocortin 5 receptor (MC5R)
Procedure, shortened: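 A SPA-based cAMP assay was run in CHO cells overexpressing human MC-5R. EC50 and intrinsic activity (%) are given ± SEM.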

Melanocortin receptor 3 [10] = biological target: T4, Melanocortin receptor 3; test: In vitro inhibitory concentration against human Melanocortin 3 receptor (MC3R)
[11] = Vss value was determined by intravenous administration of 6.8 umol/kg dose in mice; assay type: ADME, organism-based; conditions: mouse, in vivo, read-out: Vss
Procedure, shortened: (§1)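 Balb/c mice (n = 3) given a single intravenous dose of 6.8 μmol/kg in 50:50 PEG400–water, with plasma pharmacokinetic parameters derived from the concentration–time profile.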

[12] = Cmax value was evaluated in mice by intravenous administration of 6.8 umol/kg dose; assay type: ADME, organism-based; design: dose 6.8 umol/kg, route intravenous; conditions: mouse, in vivo; procedure, shortened: as §1
[13] = Cl value was determined by intravenous administration of 6.8 umol/kg dose in mice; assay type: ADME, organism-based; conditions: mouse, in vivo; procedure, shortened: as §1
[14] = Half life by intravenous administration of 6.8 umol/kg dose in mice; assay type: ADME, organism-based; conditions: mouse, in vivo; procedure, shortened: as §1
[15] = MRT value was determined by intravenous administration of 6.8 umol/kg dose in mice; assay type: ADME, organism-based; conditions: mouse, in vivo; procedure, shortened: as §1
Melanocortin receptor 3 [16] = biological target: T4, Melanocortin receptor 3; test: In vitro effective concentration towards human Melanocortin 3 receptor (MC3R) was determined by a SPA-based cAMP assay in melanoma cells; assay type: cell-based

T3 sequence (P33032 whole entry): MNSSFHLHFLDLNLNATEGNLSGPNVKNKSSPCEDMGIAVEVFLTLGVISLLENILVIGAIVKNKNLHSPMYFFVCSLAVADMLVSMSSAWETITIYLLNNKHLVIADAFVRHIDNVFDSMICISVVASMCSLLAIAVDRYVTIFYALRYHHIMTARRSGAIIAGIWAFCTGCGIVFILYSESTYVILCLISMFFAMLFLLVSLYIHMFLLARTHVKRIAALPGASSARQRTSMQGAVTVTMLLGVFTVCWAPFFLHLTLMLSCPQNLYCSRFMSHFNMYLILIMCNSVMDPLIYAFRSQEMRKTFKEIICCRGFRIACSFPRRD
T4 sequence (P41968 whole entry): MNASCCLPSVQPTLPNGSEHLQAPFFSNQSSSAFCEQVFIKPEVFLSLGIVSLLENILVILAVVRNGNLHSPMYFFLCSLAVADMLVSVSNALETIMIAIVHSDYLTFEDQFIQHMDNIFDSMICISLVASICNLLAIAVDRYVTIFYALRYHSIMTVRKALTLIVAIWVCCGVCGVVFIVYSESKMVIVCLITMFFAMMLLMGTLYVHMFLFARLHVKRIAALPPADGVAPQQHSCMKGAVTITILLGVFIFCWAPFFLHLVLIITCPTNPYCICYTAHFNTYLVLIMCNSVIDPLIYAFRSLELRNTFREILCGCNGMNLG
T2 sequence (P32245 whole entry): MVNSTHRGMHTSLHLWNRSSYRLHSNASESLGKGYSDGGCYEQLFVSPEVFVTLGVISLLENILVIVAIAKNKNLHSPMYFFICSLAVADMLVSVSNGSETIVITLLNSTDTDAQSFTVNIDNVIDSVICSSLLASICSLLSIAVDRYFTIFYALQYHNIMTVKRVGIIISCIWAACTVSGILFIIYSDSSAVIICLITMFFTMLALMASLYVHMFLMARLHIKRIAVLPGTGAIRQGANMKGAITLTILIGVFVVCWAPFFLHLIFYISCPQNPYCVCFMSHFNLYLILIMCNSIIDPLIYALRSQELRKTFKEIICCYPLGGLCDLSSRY

| SMILES | IC50 [1] | EC50 [2] | EC50 (Melanocortin receptor 4 [3]) | Intrinsic activity (Melanocortin receptor 4 [4]) | Intrinsic activity [5] | EC50 (Melanocortin receptor 5 [6]) | Intrinsic activity (Melanocortin receptor 3 [8]) | Intrinsic activity (Melanocortin receptor 5 [9]) | also measured |
| --- | --- | --- | --- | --- | --- | --- | --- | --- | --- |
| CCCC(=O)C1(c2ccccc2)CCN(C(=O)[C@@H](Cc2ccc(OC)cc2)NC(=O)[C@H](O)Cc2cnc[nH]2)CC1 | 5.5 nM | 3.8 nM | 77 nM |  |  | 2700 nM |  |  | EC50 (Melanocortin receptor 3 [7]): 3900 nM |
| CCCC(=O)C1(c2ccccc2)CCN(C(=O)[C@@H](Cc2ccc(OC)cc2)NC(=O)[C@H](N)Cc2cncn2C)CC1 | 1500 nM | 510 nM |  |  | 34% |  |  |  |  |
| CCCC(=O)C1(c2ccccc2)CCN(C(=O)[C@@H](Cc2ccc(OC)cc2)NC(=O)[C@@H](Cc2c[nH]cn2)NC(=O)c2ccccc2)CC1 |  |  |  | 95% | 98% |  | 100% | 65% |  |
| CCCC(=O)C1(c2ccccc2)CCN(C(=O)[C@@H](Cc2ccc(OC)cc2)NC(=O)[C@@H](N)Cc2cncn2C)CC1 | 120 nM | 28 nM | 2600 nM | 39% | 92% | 4400 nM | 2.1% | 15% | NA (Melanocortin receptor 3 [10]): inactive; Vd [11]: 8.2 L/kg; Cmax [12]: 2200 nM; clearance [13]: 110 mL/min/kg; half-life [14]: 1.5 h; MRT [15]: 1.2 h |
| CCCC(=O)C1(c2ccccc2)CCN(C(=O)[C@@H](Cc2ccc(OC)cc2)NC(=O)[C@H](N)Cc2cnc[nH]2)CC1 | 32 nM | 1.5 nM | 630 nM |  |  | 10000 nM |  |  | EC50 (Melanocortin receptor 3 [16]): 1700 nM |
| CCCC(=O)C1(c2ccccc2)CCN(C(=O)[C@@H](Cc2ccc(OC)cc2)NC(=O)[C@@H](Cc2cnc[nH]2)NC(=O)c2ccccc2)CC1 | 3.1 nM | 0.19 nM | 2.9 nM |  |  | 2100 nM |  |  | EC50 (Melanocortin receptor 3 [16]): 250 nM |
| CCCC(=O)C1(c2ccccc2)CCN(C(=O)[C@@H](Cc2ccc(OC)cc2)NC(=O)[C@H](N)Cc2c[nH]cn2)CC1 |  |  |  | 103% | 93% |  | 98% | 40% |  |

Further lines, with some results ahead:

| IC50 [1] | EC50 [2] | EC50 (Melanocortin receptor 4 [3]) | Intrinsic activity (Melanocortin receptor 4 [4]) | Intrinsic activity [5] | EC50 (Melanocortin receptor 5 [6]) | Intrinsic activity (Melanocortin receptor 3 [8]) | Intrinsic activity (Melanocortin receptor 5 [9]) | SMILES | also measured |
| --- | --- | --- | --- | --- | --- | --- | --- | --- | --- |
| 1300 nM | 400 nM |  |  |  |  |  |  | CCCC(=O)C1(c2ccccc2)CCN(C(=O)[C@@H](Cc2ccc(OC)cc2)NC(=O)[C@@H](N)Cc2cnc[nH]2)CC1 |  |
|  | 220 nM | 40 nM | 95% | 80% |  |  |  | COc1ccc(C[C@@H](NC(=O)[C@H]2Cc3ccccc3CN2)C(=O)N2CCC3(CC2)CN(S(C)(=O)=O)c2ccccc23)cc1 |  |
|  |  |  |  | 67% |  |  |  | CCCC(=O)C1(c2ccccc2)CCN(C(=O)[C@@H](Cc2ccc(OC)cc2)NC(=O)[C@@H](N)Cc2c[nH]cn2)CC1 |  |
| 5.1 nM | 0.35 nM | 23 nM | 96% | 96% | 3900 nM | 90% | 90% | CCCC(=O)C1(c2ccccc2)CCN(C(=O)[C@@H](Cc2ccc(OC)cc2)NC(=O)[C@@H](Cc2c[nH]cn2)NC(C)=O)CC1 | EC50 (Melanocortin receptor 3 [16]): 2200 nM |
| 18 nM | 2.5 nM | 840 nM |  |  | 9400 nM |  |  | CCCC(=O)C1(c2ccccc2)CCN(C(=O)[C@@H](Cc2ccc(OC)cc2)NC(=O)CCc2cnc[nH]2)CC1 | EC50 (Melanocortin receptor 3 [16]): 7000 nM |
|  |  |  | 92% | 97% |  | 85% | 32% | CCCC(=O)C1(c2ccccc2)CCN(C(=O)[C@@H](Cc2ccc(OC)cc2)NC(=O)CCc2c[nH]cn2)CC1 |  |
|  |  |  | 95% | 90% |  | 85% | 20% | CCCC(=O)C1(c2ccccc2)CCN(C(=O)[C@@H](Cc2ccc(OC)cc2)NC(=O)[C@H](O)Cc2c[nH]cn2)CC1 |  |
